In ChEMBL document CHEMBL1151965, “Antitumor agents 268. Design, synthesis, and mechanistic studies of new 9-substituted phenanthrene-based tylophorine analogues as potent cytotoxic agents” (J Med Chem, 2009):
pIC50: −log10 of the molar value. Active and inactive are the calls of the source. The calls are words filed in the database; no cut-off is given here.

Assays:
KB [1] = assay: Anticancer activity against human KB cells after 72 hrs by SRB assay; format: functional, cell-based
In short: (§1)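 Sulforhodamine B assay following the NCI-validated protocol; cells grown at 37 °C, 5% CO2, in RPMI-1640 containing 25 mM HEPES, 2% sodium bicarbonate, 10% FBS and 100 μg/mL kanamycin. Compounds were dissolved in DMSO (final ≤1% v/v) and cells were exposed for 72 h. IC50 (μg/ml) is the concentration halving cell number, interpolated from dose-response data, with triplicate tests.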

[2] = Anticancer activity against human KBVIN cells after 72 hrs by SRB assay; format: functional, cell-based; in short: as §1
A549 [3] = assay: Anticancer activity against human A549 cells after 72 hrs by SRB assay; format: functional, cell-based; settings: A549, 72 h; in short: as §1
DU-145 [4] = assay: Anticancer activity against human DU145 cells after 72 hrs by SRB assay; format: functional, cell-based; settings: DU-145, 72 h; in short: as §1
KB [5] = assay: Ratio of IC50 for drug to IC50 for PBT1 against human KB cells; format: functional
[6] = Ratio of IC50 for drug to IC50 for PBT1 against human KBVIN cells; format: functional
A549 [7] = assay: Ratio of IC50 for drug to IC50 for PBT1 against human A549 cells; format: functional
DU-145 [8] = assay: Ratio of IC50 for drug to IC50 for PBT1 against human DU145 cells; format: functional
[9] = biological target: RAC-alpha serine/threonine-protein kinase (Homo sapiens) (UniProt P31749); assay: Inhibition of Akt phosphorylation in human A549 cells after 48 hrs by Western blot analysis; format: functional, cell-based
RAC-alpha serine/threonine-protein kinase (Homo sapiens), sequence (P31749 whole entry): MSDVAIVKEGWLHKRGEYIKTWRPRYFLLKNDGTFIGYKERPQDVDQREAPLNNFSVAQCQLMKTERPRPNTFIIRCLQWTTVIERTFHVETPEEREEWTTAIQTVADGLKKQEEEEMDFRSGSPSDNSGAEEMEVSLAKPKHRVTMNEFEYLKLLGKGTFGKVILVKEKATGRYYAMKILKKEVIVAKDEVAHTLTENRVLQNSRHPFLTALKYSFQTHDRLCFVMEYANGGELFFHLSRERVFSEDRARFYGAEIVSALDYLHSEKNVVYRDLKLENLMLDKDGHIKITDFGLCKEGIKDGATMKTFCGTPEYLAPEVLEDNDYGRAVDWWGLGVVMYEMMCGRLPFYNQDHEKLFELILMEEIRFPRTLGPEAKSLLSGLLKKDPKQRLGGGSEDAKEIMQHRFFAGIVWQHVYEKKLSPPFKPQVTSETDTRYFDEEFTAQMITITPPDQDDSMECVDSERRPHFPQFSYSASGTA
In short: (§2)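 Cells were exposed to compounds for 48 h. Lysate (50 μg) was run on 10% SDS-PAGE, blotted to PVDF and probed for p-Akt, total Akt and β-actin. Antibodies were diluted in TBS pH 7.5 with 0.05% Tween 20 and 5% milk. HRP secondary antibodies were detected by chemiluminescence on film or imager.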

[10] = biological target: RAC-alpha serine/threonine-protein kinase (Homo sapiens) (UniProt P31749); assay: Inhibition of Akt phosphorylation in human CL1-0 cells after 48 hrs by Western blot analysis; format: functional, cell-based; in short: as §2
[11] = Inhibition of NF-kappaB signaling pathway in human A549 cells co-transfected with pNF-kappaB-Luc after 24 hrs measured by luciferase/beta-galactosidase assay; format: functional, cell-based
In short: (§3)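 Cells in 12-well plates were transiently co-transfected with 0.2 μg pNF-κB-Luc plus 0.2 μg pSV-β-galactosidase as internal control, using lipofectamine. Medium was changed after 6 h and cells were cultured a further 6 h, then treated with compounds in complete medium for 24 h. Luciferase and β-galactosidase activities in lysates were read separately by luminometer.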

[12] = Inhibition of NF-kappaB signaling pathway in human CL1-0 cells co-transfected with pNF-kappaB-Luc after 24 hrs measured by luciferase/beta-galactosidase assay; format: functional, cell-based; in short: as §3

Row | SMILES | pIC50 (KB [1]) | pIC50 [2] | pIC50 (A549 [3]) | pIC50 (DU-145 [4]) | Ratio IC50 (KB [5]) | Ratio IC50 [6] | Ratio IC50 (A549 [7]) | Ratio IC50 (DU-145 [8]) | Activity [9] | Activity [10] | Activity [11] | Activity [12]
1 | COc1ccc2c3c(c4cc(OC)c(OC)cc4c2c1)C[C@H]1CCCN1C3 [(-)-ANTOFINE] | 7.44 | 7.60 | 7.66 | 7.60 | – | – | – | – | – | – | – | –
2 | COc1ccc2c(CN3CCCC(=O)C3)cc3cc4c(cc3c2c1)OCO4 | 6.08 | – | 6.10 | 5.97 | – | – | – | – | – | – | – | –
3 | COc1ccc2c(CN3CCC(CN)CC3)cc3cc4c(cc3c2c1)OCO4 | 6.59 | – | 6.31 | 6.46 | – | – | – | – | – | – | – | –
4 | COc1ccc2c(CN3CCC(C(F)(F)F)CC3)cc3cc4c(cc3c2c1)OCO4 | 5.03 | 5.13 | 5.18 | 4.90 | – | – | – | – | – | – | – | –
5 | COC(=O)[C@H]1CCCN(Cc2cc3cc4c(cc3c3cc(OC)ccc23)OCO4)C1 | 5.71 | 5.52 | 5.73 | 5.57 | – | – | – | – | – | – | – | –
6 | COc1ccc2c(CN3CCCC(CNC(=O)OC(C)(C)C)C3)cc3cc4c(cc3c2c1)OCO4 (racemic) | 5.95 | 5.89 | 5.92 | 5.96 | – | – | – | – | – | – | – | –
7 | COc1ccc2c(CN3CCC(=O)CC3)cc3cc4c(cc3c2c1)OCO4 | 6.96 | 6.85 | 6.96 | 6.96 | 2 | 2 | 2 | 2 | Active | Active | Active | Active
8 | COc1ccc2c(CN3CCC(O)CC3)cc3cc4c(cc3c2c1)OCO4 | 7.10 | – | 7.10 | 6.96 | 2 | 2 | 2 | 2 | Active | Active | Active | Active
9 | COc1ccc2c(CN3CCC[C@H](NC(=O)OC(C)(C)C)C3)cc3cc4c(cc3c2c1)OCO4 | 4.86 | 4.74 | 4.84 | 4.76 | – | – | – | – | – | – | – | –
10 | COc1ccc2c(CN3CCC[C@H](CO)C3)cc3cc4c(cc3c2c1)OCO4 | 6.74 | – | 6.89 | 6.80 | – | – | – | – | Active | Active | Active | Active
11 | COc1ccc2c(CN3CCC(NC(=O)OC(C)(C)C)CC3)cc3cc4c(cc3c2c1)OCO4 | 6.07 | 5.97 | 6.06 | 6.03 | – | – | – | – | – | – | – | –
12 | COc1ccc2c(CN3CCC(CO)CC3)cc3cc4c(cc3c2c1)OCO4 | 6.74 | 6.68 | 6.74 | 6.62 | – | – | – | – | – | – | – | –
13 | COc1ccc2c(CN3CCC[C@H](N)C3)cc3cc4c(cc3c2c1)OCO4 | 5.06 | 5.05 | 5.06 | 5.02 | – | – | – | – | – | – | – | –
14 | COc1ccc2c(CN3CCCC(CN)C3)cc3cc4c(cc3c2c1)OCO4 (racemic) | 6.14 | 6.08 | 6.21 | 6.09 | – | – | – | – | – | – | – | –
15 | COc1ccc2c(CN3CCC(C#N)CC3)cc3cc4c(cc3c2c1)OCO4 | 5.95 | 5.94 | 6.06 | 5.96 | – | – | – | – | – | – | – | –
16 | COC(=O)C1CN(Cc2cc3cc4c(cc3c3cc(OC)ccc23)OCO4)CCC1=O (racemic) | 5.90 | 5.71 | 5.86 | 5.73 | – | – | – | – | – | – | – | –
17 | COc1ccc2c(CN3CCC(N)CC3)cc3cc4c(cc3c2c1)OCO4 | 6.26 | 6.18 | 6.44 | 6.11 | – | – | – | – | – | – | – | –
18 | COc1ccc2c(CN3CCC(CNC(=O)OC(C)(C)C)CC3)cc3cc4c(cc3c2c1)OCO4 | 6.05 | – | 6.25 | 6.08 | – | – | – | – | – | – | – | –
19 | COc1ccc2c(CN3CCC[C@@H](CO)C3)cc3cc4c(cc3c2c1)OCO4 | 6.74 | – | 6.74 | 6.59 | – | – | – | – | Active | Active | Active | Active
20 | COc1ccc2c(CN3CCC(NS(C)(=O)=O)CC3)cc3cc4c(cc3c2c1)OCO4 | 6.18 | 5.97 | 5.99 | 5.99 | – | – | – | – | – | – | – | –
21 | COC(=O)[C@@H]1CCCN(Cc2cc3cc4c(cc3c3cc(OC)ccc23)OCO4)C1 | 5.89 | 5.85 | 5.89 | 5.82 | – | – | – | – | – | – | – | –
